Screening data from PubChem BioAssay.
KCNQ1 inh: inhibitors of human KCNQ1 channel, primary screen, cell-based, thallium flux, high-throughput; 310,000 compounds, 1.3% hits; Potassium voltage-gated channel subfamily KQT member 1 (Homo sapiens), P51787; AID 2642, 2010; B-score at 10 µM; CHO-K1 KCNQ1, FluxOR thallium flux fluorescence; active compounds read high;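 active = compounds whose thallium flux B-score, printed positive for inhibition, exceeds three library SD while starting fluorescence stays within three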;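 also: channel opened by potassium depolarization with thallium stimulus after 20 min compound exposure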
hERG rescue: hERG rescue from dofetilide block, primary screen, cell-based, CHO-hERG, FluxOR thallium flux, dofetilide IC70. activation (rescue from dofetilide block), less the hit threshold, % at 10 µM. dofetilide IC70 present. Voltage-gated inwardly rectifying potassium channel KCNH2 (Homo sapiens), Q12809. 310,000 compounds, 0.51% hits;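 active = activation above the mean of controls blocked by dofetilide plus 5 SD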;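 also: thallium influx through hERG after potassium depolarization seen as dye fluorescence rise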
KCNK9 block: KCNK9 potassium channel inhibitors, primary screen, HEK293 cells, thallium flux; AID 488922, 2010; 310,000 compounds, 1.2% hits; FluxOR thallium flux fluorescence; active compounds read low; Potassium channel subfamily K member 9 (Homo sapiens), Q9NPC2; B-score at 10 µM;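 active = ratio B-score over 3 SD below the library mean, with starting fluorescence within 5 SD of its mean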;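 also: negative B-score means less thallium flux so channel inhibition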
Target sequence (Q9NPC2 whole entry, looked up): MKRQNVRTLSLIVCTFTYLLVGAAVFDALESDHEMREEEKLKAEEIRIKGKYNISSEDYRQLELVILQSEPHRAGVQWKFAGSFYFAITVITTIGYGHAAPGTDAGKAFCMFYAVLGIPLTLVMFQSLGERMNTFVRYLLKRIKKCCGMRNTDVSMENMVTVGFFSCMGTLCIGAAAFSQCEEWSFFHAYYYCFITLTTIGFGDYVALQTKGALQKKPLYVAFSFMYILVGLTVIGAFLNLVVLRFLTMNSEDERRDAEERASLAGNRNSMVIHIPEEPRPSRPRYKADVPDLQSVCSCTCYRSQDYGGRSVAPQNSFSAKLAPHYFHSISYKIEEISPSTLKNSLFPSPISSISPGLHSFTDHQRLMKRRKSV
Kir21 inh: inhibitors of mouse Kir2.1 inward-rectifier potassium channel | Inward rectifier potassium channel 2 (Mus musculus), P35561 | HEK293-Kir2.1, FluxOR thallium flux fluorescence; active compounds read low | B-score at 10 µM | 310,000 compounds, 0.85% hits;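 active = fluorescence ratio B-score at or below minus 3 SD of library scores, with starting-brightness B-score within 2 SD, cut at about -4.2 in these data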;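 also: channel flux triggered by added potassium and thallium sulfate stimulus; B-score of peak minus minimum fluorescence over baseline after thallium stimulus; more negative B-score means stronger Kir2.1 block with less thallium influx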
KCNK3 block: human KCNK3 channel inhibitors, primary screen, CHO cells, FluxOR thallium flux, B-score | FluxOR fluorescence; active compounds read low | Potassium channel subfamily K member 3 (Homo sapiens), O14649 | B-score at 10 µM | 340,000 compounds, 0.84% hits | AID 602410, 2012;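 active = B-score under library mean minus 4 SD, starting fluorescence ratio at most library mean plus 5 SD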;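 also: more negative B-score means stronger inhibition of thallium flux through KCNK3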
Target sequence (O14649 whole entry, looked up): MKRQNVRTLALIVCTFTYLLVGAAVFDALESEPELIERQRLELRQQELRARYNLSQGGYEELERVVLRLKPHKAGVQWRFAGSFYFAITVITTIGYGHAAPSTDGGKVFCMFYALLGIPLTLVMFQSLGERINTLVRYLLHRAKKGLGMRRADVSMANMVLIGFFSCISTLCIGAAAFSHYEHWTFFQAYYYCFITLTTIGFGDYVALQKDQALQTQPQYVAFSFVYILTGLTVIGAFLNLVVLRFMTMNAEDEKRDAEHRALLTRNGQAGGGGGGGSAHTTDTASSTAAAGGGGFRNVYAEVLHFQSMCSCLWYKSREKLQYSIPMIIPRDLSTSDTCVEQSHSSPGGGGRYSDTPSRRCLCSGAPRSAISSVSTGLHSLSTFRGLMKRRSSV
KCNQ1 pot: potentiators or activators of KCNQ1 channel, primary screen, cell-based, thallium flux, high-throughput; Potassium voltage-gated channel subfamily KQT member 1 (Homo sapiens), P51787; CHO-K1 KCNQ1, thallium flux FluxOR fluorescence; active compounds read high; B-score at 10 µM; 310,000 compounds, 0.35% hits;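 active = fluorescence ratio B-score, a plate-corrected score, at least three library SD, with initial intensity B-score within 5 SD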
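Assay system: CHO-K1 cells stably expressing KCNQ1; Medium: assay buffer with matched DMSO; Also added: K+/Tl+ depolarizing stimulus; Dosing: single dose; Timing: dye 90 min, compound 20 min, room temperature; Measured by: kinetic FluxOR thallium fluorescence, 10-s 1-Hz baseline, 110-s post-stimulus read; Read-out: peak-minus-minimum fluorescence over initial fluorescence, negative-control normalized, B-scored.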
KCNK9 block conf: KCNK9 potassium channel inhibitors, confirmation, HEK293 cells, thallium flux, duplicate | inhibition, % at 10 µM | shares compounds with KCNK9 block | FluxOR thallium flux fluorescence | 4,900 compounds, 43% hits;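 active = thallium signal inhibited by more than 5 SD of the compound-free buffer control wells, on both duplicate plates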
Kir2-1 spec: mouse Kir2.1 channel inhibition, confirmation, selectivity assay for KCNK9 modulator project, cell-based, HEK293, thallium flux. shares compounds with KCNK9 block. Kir2.1 cells, FluxOR thallium flux fluorescence. inhibition, % at 10 µM. 4,900 compounds, 4% hits. AID 492993, 2010;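 active = thallium signal drop more than 5 SD beyond the mean of the no-compound control wells, seen in both duplicate plates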;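 also: signal is fluorescence rise after thallium addition divided by baseline fluorescence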
HEK293 Tl ctr: thallium flux in non-induced HEK293 cells, confirmation, counter-screen for KCNK9 inhibitor project, cell-based, second counter screen, non-induced KCNK9-HEK293; FluxOR thallium flux; inhibition, % at 10 µM; 4,900 compounds, 40% hits; AID 492997, 2010; shares compounds with KCNK9 block;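 active = thallium signal drop beyond 5 SD of the untreated control mean, on both duplicate plates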
Large screens that a line does not name were inactive (follow-up assays come after a bar, where shown); ! = a repeat was not active. Compounds with a hit are over-represented: about 3.7% of the library has one in this group of screens.

O=C(c1ccco1)N1CCN(C(=O)c2ccc(-c3ccccc3Cl)o2)CC1	none (no result: KCNQ1 inh, hERG rescue, KCNK9 block, Kir21 inh, KCNQ1 pot)
Cc1cc(=O)oc2cc(OCC(=O)Nc3ccc4[nH]c(=O)[nH]c4c3)ccc12	none
CCOc1ccc(N(C(C)C(=O)N2CCCC2)S(C)(=O)=O)cc1 (stereo unspecified)	none
Cn1ccc(C(=O)Nc2cccnc2Cl)n1	none
Cc1ccc(N2CCC(N3CCN(C)C(CCO)C3)CC2)cc1 (stereo unspecified)	none
CC(C)(O)C#Cc1ccc(CNC[C@H]2O[C@@H](n3cnc4c(N)ncnc43)[C@H](O)[C@@H]2O)s1	none (no result: KCNQ1 inh, hERG rescue, KCNK9 block, Kir21 inh, KCNQ1 pot)
Cc1nc(NC(=O)c2ccccc2)sc1C1(C)CC(c2c(Cl)cccc2Cl)=NO1 (stereo unspecified)	KCNK9 block -9.81 | KCNK9 block conf 55.0% | Kir2-1 spec inactive | HEK293 Tl ctr 36.0%
CN[C@H]1CC[C@@H](c2ccc(Cl)c(Cl)c2)c2ccccc21	KCNK9 block -8.56!, Kir21 inh -6.25 (no result: hERG rescue) | KCNK9 block conf 34.0% | Kir2-1 spec inactive
COc1ccc(CN(C)C(=O)c2ccccc2Sc2ccccc2C#N)c(OC)c1	none
Cc1ccc2cc(CCNC(=O)c3cccs3)c(=O)[nH]c2c1	none (no result: KCNQ1 inh, hERG rescue, KCNK9 block, Kir21 inh, KCNQ1 pot)
COc1cccc(/C=N/N2C(=O)CSC2=S)c1O	none
O=C(NNC(=S)Nc1ccc(Cl)c(Cl)c1)c1cccc([N+](=O)[O-])c1	KCNQ1 inh 11 | KCNK9 block conf inactive | Kir2-1 spec inactive | HEK293 Tl ctr inactive
O=C(NC1CCCCCC1)C1CCN(S(=O)(=O)c2cnc[nH]2)CC1	none
CCOC(=O)c1nn(-c2ccccc2C)c2nc(-c3ccc(Cl)cc3)c(C#N)c(=O)n12	none
CN(c1ccc(OCc2ccc([N+](=O)[O-])cc2)cc1)S(=O)(=O)c1ccccc1	KCNK9 block -8.5 | KCNK9 block conf inactive | Kir2-1 spec inactive | HEK293 Tl ctr 29%
Cc1ccc(S(=O)(=O)Nc2ccccc2CNc2ccccn2)cc1	none
C=CCNC(=O)/C(C#N)=C/c1ccccc1[N+](=O)[O-]	none
COc1ccc(CN2C(=O)[C@H]3Cc4c([nH]c5ccccc45)C(C)(C)N3C2=O)cc1	none | KCNK9 block conf inactive | Kir2-1 spec inactive | HEK293 Tl ctr inactive
Cc1ccc(-n2nc3c(=O)n(CCCC(=O)NCc4ccccc4Cl)nc(C)c3c2C)cc1	none
Cc1sc(NC(=O)c2ccco2)c(CN2CCN(c3ccccn3)CC2)c1C	KCNK9 block -12, KCNK3 block -9.8 | KCNK9 block conf 48% | Kir2-1 spec inactive | HEK293 Tl ctr 30%
CC[n+]1c(/C=C/c2ccc(N(C)C)cc2)ccc2ccccc21	KCNK9 block -12, Kir21 inh -14 | KCNK9 block conf 60% | Kir2-1 spec 85% | HEK293 Tl ctr 60%
CCCc1c(C)nc2ccc(OC)cc2c1SCCC(=O)O	none
Cc1nc(S/C(=C/c2ccc(-c3cc(Cl)ccc3C)o2)C(=O)O)n[nH]1	KCNQ1 inh 8 | KCNK9 block conf inactive | Kir2-1 spec inactive | HEK293 Tl ctr 35.5%
CC(=O)c1cccc(NC(=S)Nc2ccn(Cc3cccc4ccccc34)n2)c1	none | KCNK9 block conf inactive | Kir2-1 spec inactive | HEK293 Tl ctr inactive
COC(=O)c1ccc(NC(=S)NC2CCCCC2)cc1	none
Cc1ccc(O)c(C(=O)c2cc(C#N)c(=O)n(Cc3ccccc3)c2)c1	none
Cc1ccccc1OCC(=O)NC(=S)Nc1cccc2cc(O)ccc12	KCNK9 block -8.9 | KCNK9 block conf 52% | Kir2-1 spec inactive | HEK293 Tl ctr inactive
O=C(CCC(=O)Nc1ccccc1)NNC(=O)COc1ccccc1	none
CCOc1ccccc1NC1=C(Cl)C(=O)N(c2ccc(OC)cc2)C1=O	KCNK9 block -16.6 | KCNK9 block conf 64.0% | Kir2-1 spec inactive | HEK293 Tl ctr 41.5%
O=C(c1ccc2ccccc2c1)C1CCCN(C(=O)CCn2cnnn2)C1 (stereo unspecified)	none
O=C(Cc1ccc(S(=O)(=O)N2CCOCC2)s1)N(Cc1ccccc1)c1ccccc1	none
CN(C1=C(NC(=O)c2ccccc2)C(=O)c2ccccc2C1=O)C1CCS(=O)(=O)C1 (stereo unspecified)	none
CN(c1ccc(C(=O)Nc2ccc(CC#N)cc2)cc1)S(C)(=O)=O	none
O=C(CNC(=O)c1ccc(Cl)cc1)OCC(=O)c1ccccc1	none
O=S(=O)(c1ccc2ccccc2c1)N1CCN(c2ccc(O)cc2)CC1	none (no result: KCNQ1 inh, hERG rescue, KCNK9 block, Kir21 inh, KCNQ1 pot)
C=CCOc1ccc(/C=C2\SC(=S)N(C(C(=O)O)c3ccccc3)C2=O)cc1 (stereo unspecified)	none | KCNK9 block conf inactive | Kir2-1 spec inactive | HEK293 Tl ctr inactive
CCC(C)n1c(SCc2ccc([N+](=O)[O-])cc2)nc2ccsc2c1=O (stereo unspecified)	KCNK9 block -13 | KCNK9 block conf 69% | Kir2-1 spec inactive | HEK293 Tl ctr 44%
Nc1ccc(C(=O)N2CCN(S(=O)(=O)/C=C/c3ccccc3)CC2)cc1[N+](=O)[O-]	none
OCC1(Cc2ccccc2C(F)(F)F)CCN(Cc2ccc3c(c2)CCO3)CC1	none | KCNK9 block conf inactive | Kir2-1 spec inactive | HEK293 Tl ctr inactive
O=C(CCS(=O)(=O)Cc1ccccc1)N1CCc2ccccc2C1	none | KCNK9 block conf inactive | Kir2-1 spec inactive | HEK293 Tl ctr inactive
O=C(COC(=O)C1CCN(c2ccc(C(F)(F)F)cn2)CC1)c1ccccc1	none | KCNK9 block conf inactive | Kir2-1 spec inactive | HEK293 Tl ctr inactive
CCOCCOC(=O)COC(=O)c1ccccc1NC(=O)c1ccccc1	none | KCNK9 block conf inactive | Kir2-1 spec inactive | HEK293 Tl ctr inactive
CCOC(=O)c1c(-c2ccc(C)o2)csc1NC(=O)CSc1ncn[nH]1	none
